Source: ChEMBL document CHEMBL1155976, “Synthesis and preliminary pharmacological evaluation of imidazo[2,1-f]purine-2,4-dione derivatives” (Eur J Med Chem, 2009)
Active and inactive are the calls of the source. No cut-off for these calls is given here.

How the values were obtained:
[1] = biological target: 5-hydroxytryptamine receptor 2A (Rattus norvegicus, UniProt P14842); test: Displacement of [3H]ketanserin from 5HT2A receptor in rat cerebral cortex after 20 mins by liquid scintillation counting; assay type: tissue-based
In short: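 Rat cerebral cortex homogenised in 50 mM Tris-HCl pH 7.7, spun at 32000 × g, preincubated 10 min at 37 °C, resuspended in 50 volumes. Incubated with 0.6 nM [3H]-ketanserin and test agent (10^-10 to 10^-4 M) at 37 °C for 20 min; mianserin as displacer. GF/B filtration, scintillation counting; Ki from ≥3 experiments, 10 concentrations in triplicate.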

[2] = biological target: T1, 5-hydroxytryptamine receptor 1A (Rattus norvegicus, UniProt P19327); test: Displacement of [3H]8-OH-DPAT from 5HT1A receptor in rat cerebral cortex after 15 mins by liquid scintillation counting; assay type: tissue-based
T1 sequence (P19327 whole entry): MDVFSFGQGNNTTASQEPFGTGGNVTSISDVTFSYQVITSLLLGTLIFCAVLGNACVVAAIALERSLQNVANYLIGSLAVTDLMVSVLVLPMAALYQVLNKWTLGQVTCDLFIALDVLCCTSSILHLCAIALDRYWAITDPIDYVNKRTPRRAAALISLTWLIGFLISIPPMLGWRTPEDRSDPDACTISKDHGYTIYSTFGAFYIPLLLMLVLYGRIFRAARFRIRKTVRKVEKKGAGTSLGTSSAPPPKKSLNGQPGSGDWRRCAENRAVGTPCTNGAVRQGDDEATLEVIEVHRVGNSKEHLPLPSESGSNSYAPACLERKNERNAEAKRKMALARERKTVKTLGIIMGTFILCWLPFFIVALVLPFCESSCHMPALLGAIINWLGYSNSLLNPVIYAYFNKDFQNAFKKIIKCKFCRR

[3] = biological target: D(2) dopamine receptor (Rattus norvegicus, UniProt P61169); test: Displacement of [3H]spiperone from dopamine D2 receptor in rat striatum membrane after 30 mins by liquid scintillation counting; assay type: cell membranes
In short: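 Rat striatum homogenised in 50 mM potassium phosphate pH 7.4 and spun twice at 20000 × g. Membranes (3 mg wet weight) incubated with 1 nM [3H]-spiperone and test agent in 0.5 ml for 30 min at 37 °C. Nonspecific binding with (+)butaclamol. GF/B filtration, two washes with ice-cold buffer, scintillation counting; Ki from ≥3 experiments, 10 concentrations in triplicate.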

[4] = tested on: Mus musculus; test: Sedative activity in Swiss albino mouse assessed as reduction on spontaneous locomotor activity at 10 mg/kg, ip administered 30 mins before test measured for 30 mins; assay type: ADME, organism-based; set-up: dose 10 mg/kg, route intraperitoneal; conditions: in vivo, 0.5 h
[5] = tested on: Mus musculus; test: Sedative activity in Swiss albino mouse assessed as reduction on spontaneous locomotor activity at 20 mg/kg, ip administered 30 mins before test measured for 30 mins; assay type: ADME, organism-based; set-up: dose 20 mg/kg, route intraperitoneal; conditions: in vivo, 0.5 h
In short: (§1)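 Male Albino Swiss mice (24–28 g); agent ip in 1% Tween 80, 30 min before the test. Locomotor activity counted as number of crossings during 6-min and 30-min sessions. n = 8–10 mice per group; mean ± SEM versus vehicle.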

[6] = tested on: Mus musculus; test: Sedative activity in Swiss albino mouse assessed as reduction on spontaneous locomotor activity at 30 mg/kg, ip administered 30 mins before test measured for 30 mins; assay type: ADME, organism-based; set-up: dose 30 mg/kg, route intraperitoneal; conditions: in vivo, 0.5 h; in short: as §1
[7] = tested on: Mus musculus; test: Sedative activity in Swiss albino mouse assessed as reduction on spontaneous locomotor activity at 10 mg/kg, ip administered 30 mins before test measured for 6 mins; assay type: ADME, organism-based; set-up: dose 10 mg/kg, route intraperitoneal; conditions: in vivo, 0.1 h
[8] = tested on: Mus musculus; test: Sedative activity in Swiss albino mouse assessed as reduction on spontaneous locomotor activity at 20 mg/kg, ip administered 30 mins before test measured for 6 mins; assay type: ADME, organism-based; set-up: dose 20 mg/kg, route intraperitoneal; conditions: in vivo, 0.1 h; in short: as §1
[9] = tested on: Mus musculus; test: Antidepressant activity in Swiss albino mouse assessed as reduction of immobility time at 30 mg/kg, ip administered 30 mins before test by forced swimming test; assay type: functional; conditions: route intraperitoneal
In short: (§2)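 Male Albino Swiss mice (24–28 g); agent suspended in 1% aqueous Tween 80, ip 10 ml/kg, 30 min before the test. Total immobility time scored over the last 4 min of a 6-min swim session. n = 8–10 mice per group; mean ± SEM, compared with vehicle.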

[10] = tested on: Mus musculus; test: Antidepressant activity in Swiss albino mouse assessed as reduction of immobility time at 10 mg/kg, ip administered 30 mins before test by forced swimming test; assay type: functional; conditions: route intraperitoneal; in short: as §2
[11] = tested on: Mus musculus; test: Antidepressant activity in Swiss albino mouse assessed as reduction of immobility time at 20 mg/kg, ip administered 30 mins before test by forced swimming test; assay type: functional; conditions: route intraperitoneal; in short: as §2
[12] = tested on: Mus musculus; test: Sedative activity in Swiss albino mouse assessed as reduction on spontaneous locomotor activity at 30 mg/kg, ip administered 30 mins before test measured for 6 mins; assay type: ADME, organism-based; set-up: dose 30 mg/kg, route intraperitoneal; conditions: in vivo, 0.1 h; in short: as §1
[13] = tested on: Mus musculus; test: Agonist activity at 5HT1A receptor in Swiss albino mouse assessed as decrease in rectal temperature at 10 mg/kg, ip after 60 mins; assay type: functional, organism-based; set-up: dose 10 mg/kg
In short: (§3)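 Male Albino Swiss mice (24–28 g), free food and water, room at 20 ± 1 °C; test agent suspended in 1% aqueous Tween 80, given ip at 10 ml/kg. Rectal temperature read with a thermometer at 30, 60, 90 and 120 min after dosing. Result expressed as Δt from basal temperature taken at the start; six to ten animals per group, each used once.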

[14] = tested on: Mus musculus; test: Agonist activity at 5HT1A receptor in Swiss albino mouse assessed as decrease in rectal temperature at 5 mg/kg, ip after 120 mins; assay type: functional, organism-based; set-up: dose 5 mg/kg; in short: as §3
[15] = tested on: Mus musculus; test: Agonist activity at 5HT1A receptor in Swiss albino mouse assessed as decrease in rectal temperature at 10 mg/kg, ip after 30 mins; assay type: functional, organism-based; set-up: dose 10 mg/kg; in short: as §3
[16] = tested on: Mus musculus; test: Agonist activity at 5HT1A receptor in Swiss albino mouse assessed as decrease in rectal temperature at 10 mg/kg, ip after 30 mins in presence of WAY 100635 administered 15 mins before drug challenge; assay type: functional, organism-based; set-up: dose 10 mg/kg
In short: (§4)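 Male Albino Swiss mice (24–28 g). WAY 100635 (0.1 mg/kg, sc, in distilled water) given 15 min before test agent (ip, suspended in 1% Tween 80, 10 ml/kg). Rectal temperature recorded 30 and 60 min after test agent injection. Expressed as Δt versus basal temperature at the start of the experiment.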

[17] = tested on: Mus musculus; test: Agonist activity at 5HT1A receptor in Swiss albino mouse assessed as decrease in rectal temperature at 10 mg/kg, ip after 90 mins; assay type: functional, organism-based; set-up: dose 10 mg/kg; in short: as §3
[18] = tested on: Mus musculus; test: Anxiolytic activity in Swiss albino mouse assessed as number of punished crossings at 20 mg/kg, ip. administered 30 mins before test measured for 60s by four plate test; assay type: functional
In short: (§5)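 Male Albino Swiss mice. Box with four metal floor plates separated by 4 mm gaps; 120 V between adjacent plates for 0.5 s delivered on crossing. Mice explored 15 s before testing. Agent (ip, 1% Tween 80) given 30 min before the test. Punished crossings counted; n = 10 mice per group, mean ± SEM.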

[19] = tested on: Mus musculus; test: Agonist activity at 5HT1A receptor in ip dosed Swiss albino mouse assessed as decrease in rectal temperature; assay type: functional, organism-based; in short: as §3
[20] = tested on: Mus musculus; test: Agonist activity at 5HT1A receptor in Swiss albino mouse assessed as decrease in rectal temperature at 5 mg/kg, ip after 30 mins; assay type: functional, organism-based; set-up: dose 5 mg/kg; in short: as §3
[21] = tested on: Mus musculus; test: Agonist activity at 5HT1A receptor in Swiss albino mouse assessed as decrease in rectal temperature at 10 mg/kg, ip after 120 mins; assay type: functional, organism-based; set-up: dose 10 mg/kg; in short: as §3
[22] = tested on: Mus musculus; test: Anxiolytic activity in Swiss albino mouse assessed as number of punished crossings at 30 mg/kg, ip administered 30 mins before test measured for 60s by four plate test; assay type: functional; conditions: route intraperitoneal; in short: as §5
[23] = tested on: Rattus norvegicus; test: Behavioral activity in Wistar rat assessed as induction of lower lip retraction at 10 to 20 mg/kg, ip; assay type: functional, organism-based
In short: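 Male Wistar rats (290–310 g); agent ip in 1% Tween 80 at 2 ml/kg. Rats housed singly in cages and scored 15, 30 and 45 min after dosing: 0 = lower incisors not visible, 0.5 = partly, 1 = fully visible. Maximum total score 3 per rat.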

[24] = tested on: Mus musculus; test: Agonist activity at 5HT1A receptor in Swiss albino mouse assessed as decrease in rectal temperature at 5 mg/kg, ip after 90 mins; assay type: functional, organism-based; set-up: dose 5 mg/kg; in short: as §3
[25] = tested on: Mus musculus; test: Agonist activity at 5HT1A receptor in Swiss albino mouse assessed as decrease in rectal temperature at 10 mg/kg, ip after 60 mins in presence of WAY 100635 administered 15 mins before drug challenge; assay type: functional, organism-based; set-up: dose 10 mg/kg; in short: as §4
[26] = tested on: Mus musculus; test: Agonist activity at 5HT1A receptor in Swiss albino mouse assessed as decrease in rectal temperature at 5 mg/kg, ip after 60 mins; assay type: functional, organism-based; set-up: dose 5 mg/kg; in short: as §3
[27] = tested on: Rattus norvegicus; test: Behavioral activity in Wistar rat assessed as reduction of 8-OH-DPAT-induced lower lip retraction at 10 to 20 mg/kg, ip administered 45 mins before 8-OH-DPAT challenge; assay type: functional, organism-based

Sequence of D(2) dopamine receptor (P61169 whole entry): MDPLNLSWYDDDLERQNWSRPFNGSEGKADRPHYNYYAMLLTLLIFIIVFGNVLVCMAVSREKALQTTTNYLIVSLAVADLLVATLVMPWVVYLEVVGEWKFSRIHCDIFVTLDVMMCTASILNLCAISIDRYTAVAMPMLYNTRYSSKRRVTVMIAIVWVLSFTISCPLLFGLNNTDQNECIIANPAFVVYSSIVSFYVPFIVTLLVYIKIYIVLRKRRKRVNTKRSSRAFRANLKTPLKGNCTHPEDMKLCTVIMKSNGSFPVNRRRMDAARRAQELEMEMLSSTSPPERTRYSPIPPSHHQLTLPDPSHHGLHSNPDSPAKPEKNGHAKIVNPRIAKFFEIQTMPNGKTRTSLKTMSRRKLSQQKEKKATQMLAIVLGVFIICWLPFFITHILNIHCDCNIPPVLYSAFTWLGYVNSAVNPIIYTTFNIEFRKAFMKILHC
Sequence of 5-hydroxytryptamine receptor 2A (P14842 whole entry): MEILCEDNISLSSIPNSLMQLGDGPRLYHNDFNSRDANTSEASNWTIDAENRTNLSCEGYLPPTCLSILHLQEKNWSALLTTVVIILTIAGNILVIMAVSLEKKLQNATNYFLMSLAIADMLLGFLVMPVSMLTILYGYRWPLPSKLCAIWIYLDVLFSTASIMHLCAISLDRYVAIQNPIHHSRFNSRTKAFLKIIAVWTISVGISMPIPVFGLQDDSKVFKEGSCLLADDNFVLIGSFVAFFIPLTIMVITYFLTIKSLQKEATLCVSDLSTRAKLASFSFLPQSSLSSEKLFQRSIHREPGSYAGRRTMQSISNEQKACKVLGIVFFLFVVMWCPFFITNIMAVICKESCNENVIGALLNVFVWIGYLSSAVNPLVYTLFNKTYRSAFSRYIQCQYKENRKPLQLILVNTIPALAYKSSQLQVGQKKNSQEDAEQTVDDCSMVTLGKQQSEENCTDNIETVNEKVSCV

SMILES	Ki [1] [nM]	Ki [2] [nM]	Ki [3] [nM]	deltaT [13] [°C]	deltaT [14] [°C]	deltaT [15] [°C]	deltaT [16] [°C]	deltaT [17] [°C]	Activity [19]	deltaT [20] [°C]	deltaT [21] [°C]	further results
COc1ccccc1N1CCN(CCCN2CCCn3c2nc2c3c(=O)n(C)c(=O)n2C)CC1	486	2.8	–	–	–	–	–	–	–	–	–	–
Cn1c(=O)c2c(nc3n(CCCN4CCN(c5cccc(Cl)c5)CC4)ccn23)n(C)c1=O	91.5	> 1000	> 1000	–	–	–	–	–	–	–	–	–
CN(C)CCCN1c2ccccc2CCc2ccccc21 [IMIPRAMINE]	–	–	–	–	–	–	–	–	–	–	–	Activity [4]: 876.8; Activity [5]: 625.3; Activity [6]: 602.3; Activity [7]: 338; Activity [8]: 314.9; Activity [9]: 76.4 s; Activity [10]: 149.1 s; Activity [11]: 107.8 s; Activity [12]: 300.9
COc1ccccc1N1CCN(CCCn2c(-c3ccccc3)cn3c4c(=O)n(C)c(=O)n(C)c4nc23)CC1	> 1000	5.6	143	-0.6	0	-2	-0.9	-0.6	Dose-dependent effect	-0.7	-0.5	Activity [18]: 3.5; Activity [9]: 172 s; Activity [11]: 169.3 s; Activity [22]: 3.2
Cn1c(=O)c2c(nc3n(CCCN4CCN(c5cccc(Cl)c5)CC4)c(-c4ccccc4)cn23)n(C)c1=O	> 1000	–	–	–	–	–	–	–	–	–	–	–
Cc1cn2c3c(=O)n(C)c(=O)n(C)c3nc2n1CCCN1CCN(c2cccc(Cl)c2)CC1	403	17.1	767	-0.7	-0.1	-1	-0.9	-0.8	Dose-dependent effect	-0.5	-0.1	Activity [23]: inactive; deltaT [24]: -0.5 °C; deltaT [25]: -0.5 °C; deltaT [26]: -0.4 °C
Cc1cn2c3c(=O)n(C)c(=O)n(C)c3nc2n1CCCN1CCN(c2ccccc2)CC1	> 1000	76.4	> 1000	–	–	–	–	–	–	–	–	–
COc1ccccc1N1CCN(CCCn2c(C)cn3c4c(=O)n(C)c(=O)n(C)c4nc23)CC1	> 1000	16.8	345	-0.5	-0.1	-0.9	-1	-0.6	Dose-dependent effect	-0.4	-0.2	Activity [23]: inactive; deltaT [24]: -0.3 °C; deltaT [25]: -0.9 °C; Activity [27]: inactive; deltaT [26]: -0.4 °C
